Reference: ChEMBL document CHEMBL4513216, “Probing the Open Global Health Chemical Diversity Library for Multistage-Active Starting Points for Next-Generation Antimalarials” (ACS Infect Dis, 2020)

Assay: Toxicity liver stage against HepG2, at 10uM
Assay type: cell-based
Set-up: test concentration 10 uM, cell line HepG2-A16-CD81EGFP
Conditions: human, HepG2-A16-CD81EGFP cells; read-out: INHIBITION
Outline: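 Uninfected HepG2-A16-CD81EGFP cells, 3 × 10^3 per well, 1536-well, plated on prespotted compound at 10 μM final, parasite-free screening media added to match infected plates; puromycin 10 μM positive, DMSO 0.5% negative; run in parallel with 48 h PbLuc assay at 37 °C, 5% CO2; viability by CellTiter-Glo luminescence, normalized to controls.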

Compound	cytotoxicity at 10 µM [%]
COCC(=O)N1CC[C@@H]2O[C@@H](C)C[C@H]2C1	-69.6
N#CCCN(CCC#N)Cc1ccc(Br)c2cccnc12	1.73
Cc1nn(C)c2nc(N(Cc3nccs3)C3CC3)sc12	-45.9
COc1ccc(CNC(=O)CCn2cc(C)cn2)cc1C	-4.27
O=C(NCC1CC1)[C@@H]1C[C@@H]2OCCN[C@@H]2C1	-131
Cc1ncc(CNC(=O)CCc2ccccc2F)c(C2CCCN2C)n1 (stereo unspecified)	-7.55
CC(C)c1cc(NCC(C)N2CCCC2)n2nccc2n1 (stereo unspecified)	-12.4
CCOc1ncccc1NC(=O)NC1CCN(C(=O)C2CC2)CC1	-13.6
Cc1n[nH]c(C)c1C1COCCN1C(=O)c1cc(F)ccc1F (stereo unspecified)	-9.24
O=C(c1cc2ccccc2c(=O)[nH]1)N1CCN(CCO)CC1	4.96
CCn1nc(C)c(NC(=O)CCn2ncc3cc(C)ccc32)c1C	10.8
Fc1cccc(-c2nnn3c2COC(CNCc2nccs2)C3)c1 (stereo unspecified)	-102
Cn1cnc2c1CCN(Cc1csc(-c3ccccc3F)n1)C2	-4.25
Cc1nc(C)n(CC2CCCN(Cc3ccc(F)cc3C#N)C2)n1 (stereo unspecified)	-10.8
Cc1ccc(C)c(N2CCN(CC3(O)CCNC3)CC2)c1 (stereo unspecified)	-5.83
CC(C)CC(NC(=O)c1ccco1)c1nc2cccnc2n1C (stereo unspecified)	6.08
Cc1cc(C2CCCN2CCCS(=O)(=O)c2ccccc2)no1 (stereo unspecified)	-8.83
CCN1CCCC1CN(CCN(C)C)S(=O)(=O)c1cccc(C#N)c1 (stereo unspecified)	-12.1
O=C(O)c1c(-c2ccncc2)ncc2c1CCN(CC1CCOC1)C2 (stereo unspecified)	-100
CS(=O)(=O)N1CCN2C(=O)N(C3CCOCC3)C[C@H]2C1	5.76
CC(C)CN1C(=O)C2(CCCC2)NC1c1cccnc1 (stereo unspecified)	3.71
O=C(c1n[nH]cc1Cl)N1CCSCC1	4.51
C[C@@H]1CN(C2CCN(Cc3nn(C)c4cccc(Cl)c34)CC2)C[C@H](C)O1	-6.48

Compound	cytotoxicity at 10 µM [%]
Cc1ccccc1-c1noc(C2CC(C(C)C)=NO2)n1 (stereo unspecified)	-14.6
O=C(CN1CC(n2cccn2)C1)NCC1(c2ccccc2)CCC1	-3.14
COc1c(CNCc2ccc(N3CCOCC3)nc2)c(C)nn1C	9.5
COCCNC(=O)N1CCC(NC(C)C)CC1	7.96
Cc1cccc(CN2CCC3(CCN(c4ncccn4)CC3)C2=O)c1	5.32
COc1cc(C(C)NCc2scnc2C)ccc1SC(F)F (stereo unspecified)	36.8
CN(C)C(CNC(=O)c1nc(N2CCOCC2)ncc1Cl)c1cccs1 (stereo unspecified)	8.26
Cc1nc(C)n(CC2CN(CCCOc3ccccc3)CCO2)n1 (stereo unspecified)	-0.924
CNC(=O)C1(Cc2cc(C(C)C)no2)CCN(Cc2cccnc2)C1 (stereo unspecified)	4.61
CC(C)C(C)NC(=O)Nc1ccccc1CN1CCOCC1 (stereo unspecified)	0.795
NS(=O)(=O)c1cc(C(=O)N2CCCCC2)cs1	-0.174
O[C@@H]1CC(CNCc2ccccn2)(COc2cccnc2)C[C@@H]1O (stereo partly specified)	-10.3
Cc1nc(-c2cc(C(=O)N3CCN(C)CC3)c3ccccn23)cn1C	8.73
O=C(NCC(F)(F)F)C1=NOC2(CCCNC2)C1 (stereo unspecified)	2.16
O=C(O)C1CN(c2cccc(F)c2)CCO1 (stereo unspecified)	-25.2
CC(=O)NCCNC(=O)Nc1ccc(C)cc1OCc1ccccc1	9.79
Cc1noc(C)c1-c1nc(C2CCCNC2)ccc1CO (stereo unspecified)	-21.3
CC(C)N1CCC(N(C)c2ccnc(N(C)C)n2)CC1	-3.3
N#Cc1ccc(S(=O)(=O)NC(=O)c2ccc3c(c2)COC3)cc1	1.39
COC1CCN(C(=O)C2CCCC2)CC(=O)N(C)c2ccccc21 (stereo unspecified)	-8.88
CCn1cc(CNCC(c2ccc(C)s2)N2CCOCC2)cn1 (stereo unspecified)	-8.65
Cc1cc(C)n2nc(CC(=O)N3CC[C@H]4NCCC[C@]4(CO)C3)nc2n1	-0.363
COc1ccc(Cl)cc1CS(=O)(=O)Cc1nc(C)no1	-2.53

Compound	cytotoxicity at 10 µM [%]
Cn1cc2c(n1)C(CNCC1CCOCC1)OCC2 (stereo unspecified)	6.86
COCC(Nc1ncnc2c1CCNCC2)c1ccccn1 (stereo unspecified)	0.565
C[C@@H]1C[C@H](C(F)(F)F)n2nc(C3CCN(S(C)(=O)=O)CC3)cc2N1	-16.9
CCc1c(C)nc2ccccc2c1N1CCC(NC(C)=O)CC1	11.2
Cc1cc(CNc2nccc(N)n2)c2[nH]c(C)c(C)c2c1	-1.86
CN1CCC(N2CCN(C(C(=O)O)c3cccc4c3OCC4)CC2)CC1 (stereo unspecified)	11
CCN1CCn2c(C)cnc2C12CCN(C(=O)C(C)C)CC2	3.06
Cc1cccc(CN2CC3(CCN(S(=O)(=O)C4CC4)CC3)OCC2=O)n1	-3.27
CCOC(=O)CN1CCC(C(=O)c2cc(F)ccc2F)CC1	-8.11
CCOCC1CN(Cc2ccc(F)cc2)Cc2nn(C)cc21 (stereo unspecified)	-83.3
N#Cc1ccc(N2CC3(CCN(c4nccs4)C3)C2)nc1	-12.5
Cc1oncc1C(=O)N1CC[C@H]2[C@@H]1CCC(=O)N2CC1CCOCC1	4.33
COC(C)c1noc(CN(C)c2ncc(Br)cn2)n1 (stereo unspecified)	-1.26
CN(Cc1ccccn1)C1CC2(CCN(Cc3ccccn3)CC2)C1	-87
CCCNC(=O)N1CCc2ccc(S(=O)(=O)N3CCN(C)CC3)cc2C1	-10
Cc1nnc(SC2CCN(c3sccc3C#N)C2=O)s1 (stereo unspecified)	-7.22
O=C(c1n[nH]c2c1CCC2)N1CCCC1c1nc(-c2ccccc2)no1 (stereo unspecified)	6.43
CCc1c(NCc2ccncc2)cnn1CC(C)C	7.81
COc1cccc2ccc(CN3CCN(c4ncccc4C)CC3)nc12	-5.21
CCn1cnnc1CNS(=O)(=O)N1CCCC1c1ccco1 (stereo unspecified)	-141
COCC(=O)NCC1CCN(Cc2ccsc2)CC1	-3.88
CCC(C)N(Cc1ccncc1)Cc1ccccc1Cn1cccn1 (stereo unspecified)	-44.4
CCC(C)NC(=O)c1cc(S(N)(=O)=O)c(Br)s1 (stereo unspecified)	-4.38

Compound	cytotoxicity at 10 µM [%]
O=C(c1ccon1)N1CCc2ncnc(NCc3cccnc3)c2CC1	-1.9
CC(=O)NCc1noc2c1CN(Cc1cccs1)CC2	-5.18
NC(=O)C(CNC(=O)CCc1ccccc1)Cc1ccc(F)cc1 (stereo unspecified)	6.62
COc1ccc(C(=O)N2Cc3cc(C)ccc3OCC2CN(C)C)cc1 (stereo unspecified)	-14.5
CN1CCN(C2CCN(Cc3ccc(Cl)s3)CC2)C1=O	11.2
Cc1cc(CN2C[C@@H](C)[C@@]3(CCN(CC(=O)N(C)C)C3=O)C2)oc1C	9.94
CC(C)CCN1C[C@@H]2C[C@H](C(=O)NCC(C)C)[C@H](C1)O2	5.9
CC(C)N1CC[C@@H]2[C@H](COCC3CC3)CN(C)C(=O)[C@@H]2CC1	6.8
COc1ccccc1[C@@H]1CN(Cc2ccc3nsnc3c2)C[C@H]1C(=O)O	-4.18
Cc1ccc(C(=O)N2CCCC(C(=O)N3CCCCC3)C2)c(O)c1 (stereo unspecified)	-7.52
CC1CCCN(C(=O)C2CCN(c3snc4ccccc34)CC2)C1 (stereo unspecified)	10.1
Cc1cc(C)c2nc(C)c(C(=O)N3CCC(CCN(C)C)CC3)cc2c1	-4.91
c1cnc(N2C[C@H]3CCN(CC4CC4)C[C@H]3C2)cn1	-108
COc1c(C2CCCN2CC(=O)N(C)Cc2ccco2)c(C)nn1C (stereo unspecified)	-3.13
CCCn1c(C)c(CC(=O)NCC(N)=O)c2c1CC(C)(C)CC2=O	2.03
Cc1cc(C2CCCN2Cc2ccc(S(=O)(=O)N3CCCC3)o2)on1 (stereo unspecified)	-11.9
CCN1CCCC(O)(CN(C)Cc2ccccc2F)C1 (stereo unspecified)	-6.43
N#Cc1ccc(C(=O)N2CCn3c(Cn4cccn4)cnc3C2)cc1	3.09
O=C([C@H]1C[C@H]2OCC[C@H]2N(Cc2cccnc2)C1)N1CCCO1	-2.83
CC(=O)N1CCC(c2n[nH]c3nccnc23)CC1	-8.69
CCO[C@@H]1CO[C@@]2(CCN(Cc3ccc4c(c3)OCO4)C2)C1	5.53
COc1ccccc1OC1CCN(C(=O)C2CCCN(C)C2)CC1 (stereo unspecified)	-53.5
COc1ccccc1CN1CCC(Cc2cnc(CN(C)C)cn2)CC1	-6.45

Compound	cytotoxicity at 10 µM [%]
CCn1ccnc1CN1CCCN(C(=O)c2cc(C)nn2CC)CC1	-5.89
Cc1noc(C)c1CC(=O)NCC(CC(C)C)N1CCOCC1 (stereo unspecified)	-40.6
CN1[C@@H](C(=O)NCC2CC2)C[C@H]2CN(Cc3ccsc3)C[C@H]21	-0.213
Cc1cnccc1-n1nc(C(C)C)nc1CS(C)(=O)=O	0.999
CCOCc1ncn2c1CN(S(=O)(=O)c1ccc(C)cc1)CC2	-0.602
Cn1ccc(C(=O)NCc2cccc(NC(=O)C3CCC3)c2)cc1=O	-10
c1cnc(N2CCOCC3(CN(Cc4cc[nH]n4)CCO3)C2)nc1 (stereo unspecified)	10
Cc1ccccc1C(C)NC(=O)Cc1c(C)nc2cc(=O)[nH]n2c1C (stereo unspecified)	10.8
Cc1cc(C)c2c(NCc3nncn3C3CCCCC3)ncnc2n1	-0.404
COc1ccc2cccc(CC(=O)NCCc3n[nH]c(=O)[nH]3)c2c1	-3.59
Cc1ccsc1CN(Cc1cccnc1)C1CC(C)(C)NC(C)(C)C1	-10.7
c1cnc(N2CCO[C@H]3CN(CC4CCOC4)C[C@H]32)cn1 (stereo partly specified)	-104
Cn1ccnc1CN1CC2(CCN(Cc3ccncc3)C2)C1	-5.76
CS(=O)(=O)N1CCC(Nc2ccc(C#N)c(C(F)(F)F)c2)CC1	6.85
CC(Cn1cc(Br)cn1)C(=O)Nc1ccc(Cl)cn1 (stereo unspecified)	34
O=C(Cc1cccnc1)N1CCC(c2nnc(-c3ccccn3)o2)CC1	0.91
CC(Nc1ccc(Br)cc1)c1nc(C2CC2)no1 (stereo unspecified)	6.27
CCC1CCC(CNC(=O)c2c[nH]c(=O)c(Cl)c2)CC1 (stereo unspecified)	-8.46
CCn1c(Cn2cncn2)nnc1C1CCN(Cc2cccnc2)CC1	5.91
